The assay concerns the target Platelet-activating factor acetylhydrolase (Homo sapiens) (UniProt Q13093). Description: pPAFAH inhibitor binding mode by mass spectrometry – biochemical, LC-MS/MS, mechanism study, late-stage follow-up (AID 588788). The following applies: purified recombinant pPAFAH, LC-MS/MS active-site labeling. The method in brief:
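Material: recombinant human pPAFAH hydrophobic-patch triple mutant; Input: pPAFAH at 40 µM before compound addition; Schedule: Enzyme–compound incubation 60 min at 37 °C, overnight tryptic digestion; Benchmarks: DMSO-only enzyme sample; Medium: DPBS buffer; Read-out: covalent +253.12152 Da adduct on catalytic serine, 1% peptide FDR; Compound dosing: one dose, 100 µM final.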

Drawing on PubChem BioAssay AID588788 (The Scripps Research Institute Molecular Screening Center, 2011), this text covers outcome for 1 compound.

Each structure is given as a SMILES string. Activity calls are given as the source filed them.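 Rule for the calls: active = compound seen by mass spectrometry to covalently label the enzyme's active site serine; inactive = no covalent labeling seen.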

Sequence of Platelet-activating factor acetylhydrolase (Homo sapiens) (Q13093 42-441 I120A/L123A/L124A limits assumed): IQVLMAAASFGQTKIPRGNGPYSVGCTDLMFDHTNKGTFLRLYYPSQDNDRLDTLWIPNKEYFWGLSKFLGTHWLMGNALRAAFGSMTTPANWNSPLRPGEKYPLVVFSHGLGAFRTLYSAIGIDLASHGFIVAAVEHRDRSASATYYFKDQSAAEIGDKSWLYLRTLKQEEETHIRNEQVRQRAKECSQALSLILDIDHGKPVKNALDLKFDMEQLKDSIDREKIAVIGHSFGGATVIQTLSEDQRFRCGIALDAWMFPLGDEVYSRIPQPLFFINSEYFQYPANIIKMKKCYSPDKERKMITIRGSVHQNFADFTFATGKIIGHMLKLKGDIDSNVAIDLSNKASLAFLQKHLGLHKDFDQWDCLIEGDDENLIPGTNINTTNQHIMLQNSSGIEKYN

On to `Cc1cc(N2CCN(C(=O)Oc3ccc(-c4ccccc4)cn3)CC2)c2ccccc2n1`, for which the outcome was “active; covalent”.
